From ChEMBL document CHEMBL3797154, “Design and Synthesis of 1-((1,5-Bis(4-chlorophenyl)-2-methyl-1H-pyrrol-3-yl)methyl)-4-methylpiperazine (BM212) and N-Adamantan-2-yl-N'-((E)-3,7-dimethylocta-2,6-dienyl)ethane-1,2-diamine (SQ109) Pyrrole Hybrid Derivatives: Discovery of Potent Antitubercular Agents Effective against …” (J Med Chem, 2016)
Converted amounts (≈) assume the structure as drawn. The source made the active and inactive calls. No cut-off for these calls is given here.

Columns and labels:
[1] = tested on: Mycobacterium tuberculosis; test: Antimycobacterial activity against Mycobacterium tuberculosis H37Rv ATTC 27294 assessed as inhibition of mycobacterial growth incubated for 7 days; type: functional; conditions: H37Rv ATTC 27294, 168 h
How it was run: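 MIC by HT-SPOTi on Middlebrook 7H10 agar with 0.05% (v/v) glycerol and 10% (v/v) OADC in 96-well format. Compounds dissolved at 50 mg/mL (stock), two-fold serial dilutions, final 500-0.5 µg/mL. Each well spotted with 2 µL early-to-midlog culture (2x10^3 CFU), incubated at 37 °C until distinct spots in control wells. DMSO-only and isoniazid controls; triplicate.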

[2] = Selectivity index, ratio of GIC50 for cytotoxicity against mouse RAW264.7 cells to MIC for Mycobacterium tuberculosis H37Rv ATTC 27294; type: toxicity, cell-based; conditions: read-out: Selectivity Index
How it was run: (§1)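 SI = GIC50 / H37Rv MIC (agar spot assay). GIC50 from cells in RPMI-1640 + 10% FBS, 37 °C, 5% CO2; 10^5 cells/mL added to two-fold compound dilutions from 50 mg/mL stock, solvent control row. 48 h exposure, washes (THP-1 centrifuged), fresh medium plus 0.01% […], overnight; fluorescence ex 560/em 590 nm.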

[3] = Cytotoxic activity against human THP1 cells assessed as reduction in cell viability incubated for 48 hrs by […] based assay; set-up: species or system THP-1; conditions: THP1 cells
How it was run: (§2)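 RAW264.7 or THP-1 cells were grown in RPMI-1640 with 10% FBS and seeded at 10^5 cells/mL. Compound was two-fold serially diluted from a 50 mg/mL stock, with a solvent-control row. Plates were held 48 h at 37 °C in 5% CO2. Wells were washed twice with PBS, with centrifugation between washes for THP-1, then given fresh RPMI plus 0.01% […]. After overnight incubation, fluorescence was read at 560/590 nm and GIC50 derived.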

[4] = tested on: Mycobacterium tuberculosis; test: Antimycobacterial activity against Mycobacterium tuberculosis mc'2-7000x assessed as inhibition of mycobacterial growth; type: functional
[5] = Selectivity index, ratio of GIC50 for cytotoxicity against human THP1 cells to MIC for Mycobacterium tuberculosis H37Rv ATTC 27294; type: toxicity, cell-based, THP-1; conditions: read-out: Selectivity Index; how it was run: as §1
[6] = tested on: Mycolicibacterium smegmatis; test: Antimycobacterial activity against Mycobacterium smegmatis str. MC2 155 ATCC 700084 assessed as inhibition of mycobacterial growth incubated for 24 hrs by MABA method; type: functional; conditions: MC2 155 ATCC 700084, 24 h
Mycolicibacterium aurum [7] = test: Antimycobacterial activity against Mycobacterium aurum ATCC 23366 assessed as inhibition of mycobacterial growth incubated for 4 days; type: functional
How it was run: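 HT-SPOTi agar dilution: two-fold serial dilutions of compound were mixed into Middlebrook 7H10 agar with 0.05% glycerol and 10% OADC, giving a final range of 500–0.5 µg/mL. Each well was spotted with 2x10^3 CFU of early-to-mid-log culture. Plates were incubated at 35 or 37 °C until spots appeared in control wells. Controls were DMSO-only and isoniazid. The MIC was read, in triplicate.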

Mycolicibacterium aurum [8] = test: Inhibition of multidrug resistance efflux pump in Mycobacterium aurum ATCC 23366 assessed as inhibition of ethidium bromide efflux by measuring relative fluorescence units for ethidium bromide accumulation at 1/4 times MIC incubated for 60 mins by fluorimetric assay
How it was run: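 Whole-cell efflux assay: early-log cells (OD600 ~0.8) adjusted to OD600 0.4, washed into PBS; 4-6x10^7 bacteria/mL with 0.4% glucose, 0.5 mg/L ethidium bromide substrate and compound at 1/4x MIC. Fluorescence ex 544/em 590 nm at 37 °C every minute for 60 min; accumulation scored 0-4 by relative fluorescence bands. Verapamil positive, PBS negative control.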

[9] = Cytotoxic activity against mouse RAW264.7 cells assessed as reduction in cell viability incubated for 48 hrs by […] based assay; how it was run: as §2

Compound | MIC [1] | selectivity ratio [2] | GI50 at 48 h [3] | MIC [4] | selectivity ratio [5] | MIC [6] | MIC (Mycolicibacterium aurum [7]; ATCC 23366, 96 h) | Activity (Mycolicibacterium aurum [8]) | GI50 at 48 h [9] | MIC (Mycolicibacterium aurum [7])
Cc1cc(CN2CCN(C3C4CC5CC(C4)CC3C5)CC2)c(C)n1-c1ccc(Cl)cc1 (configuration not stated) | 7.8 µg/mL (≈ 17.8 µM) | 0.7 | 32 µg/mL (≈ 73 µM) | 3.3 µg/mL (≈ 7.53 µM) | 4.1 | 8 µg/mL (≈ 18.3 µM) | 7.8 µg/mL (≈ 17.8 µM) | 1 RFU | 5.7 µg/mL (≈ 13 µM) | 
Cc1cc(CNCc2ccc(F)cc2)c(C)n1-c1ccc(Cl)cc1 | > 125 µg/mL |  | 8.4 µg/mL (≈ 24.5 µM) | 0.7 µg/mL (≈ 2.04 µM) |  | 2 µg/mL (≈ 5.83 µM) | 1.9 µg/mL (≈ 5.54 µM) | 1 RFU | 26 µg/mL (≈ 75.8 µM) | 
Cc1ccc(CNCc2cc(C)n(-c3ccc(Cl)cc3)c2C)cc1 | 1 µg/mL (≈ 2.95 µM) | 0.1 | 6.1 µg/mL (≈ 18 µM) | 2 µg/mL (≈ 5.9 µM) | 6.1 | 8 µg/mL (≈ 23.6 µM) | 1.9 µg/mL (≈ 5.61 µM) | 2 RFU | 0.1 µg/mL (≈ 0.295 µM) | 
Cc1c(CN2CCN(c3ccccc3)CC2)c(CN2CCN(c3ccccc3)CC2)c(C)n1-c1ccc(Cl)cc1 | 31 µg/mL (≈ 55.9 µM) | 16 | 113 µg/mL (≈ 204 µM) | > 64 µg/mL | 3.6 | > 64 µg/mL | 250 µg/mL (≈ 451 µM) | 2 RFU | 500 µg/mL (≈ 902 µM) | 
Cc1cc(CNCCc2ccccc2)c(C)n1-c1ccc(Cl)cc1 | 1 µg/mL (≈ 2.95 µM) | 10 | 7.3 µg/mL (≈ 21.5 µM) | 4 µg/mL (≈ 11.8 µM) | 7.3 | 32 µg/mL (≈ 94.4 µM) | 16 µg/mL (≈ 47.2 µM) | 2 RFU | 9.9 µg/mL (≈ 29.2 µM) | 
Cc1c(CN2CCN(C)CC2)cc(-c2ccc(Cl)cc2)n1-c1ccc(Cl)cc1 | 1 µg/mL (≈ 2.41 µM) | 19 | 3.23 µg/mL (≈ 7.8 µM) | 8 µg/mL (≈ 19.3 µM) | 3.23 | 25 µg/mL (≈ 60.3 µM) | 16 µg/mL (≈ 38.6 µM) | 2 RFU | 19 µg/mL (≈ 45.9 µM) | 
Cc1cc(CNCc2ccccc2)c(C)n1-c1ccc(F)cc1 | 1 µg/mL (≈ 3.24 µM) | 5.6 | 28 µg/mL (≈ 90.8 µM) | 4 µg/mL (≈ 13 µM) | 28 | 16 µg/mL (≈ 51.9 µM) | 7.8 µg/mL (≈ 25.3 µM) | 1 RFU | 5.6 µg/mL (≈ 18.2 µM) | 
Cc1cc(CNC2CCCCC2)c(C)n1-c1ccc(Cl)cc1 | 0.2 µg/mL (≈ 0.631 µM) | 50 | 7.4 µg/mL (≈ 23.4 µM) | 0.5 µg/mL (≈ 1.58 µM) | 37 | 8 µg/mL (≈ 25.2 µM) | 7.8 µg/mL (≈ 24.6 µM) | 2 RFU | 10 µg/mL (≈ 31.6 µM) | 
Cc1cc(CN2CCN(C3CCCCC3)CC2)c(C)n1-c1ccc(Cl)cc1 | 3.9 µg/mL (≈ 10.1 µM) | 1.4 | 16 µg/mL (≈ 41.5 µM) | 8 µg/mL (≈ 20.7 µM) | 4.1 | 27 µg/mL (≈ 70 µM) | 31 µg/mL (≈ 80.3 µM) | 4 RFU | 5.5 µg/mL (≈ 14.2 µM) | 
Cc1c(CN2CCN(C3C4CC5CC(C4)CC3C5)CC2)cc(-c2ccc(Cl)cc2)n1-c1ccc(Cl)cc1 (configuration not stated) | 62 µg/mL (≈ 116 µM) | 1.5 | 500 µg/mL (≈ 935 µM) | > 64 µg/mL | 8.1 | > 64 µg/mL |  | 0 RFU | 95 µg/mL (≈ 178 µM) | inactive
Cc1c(CN2CCN(C3CC4CCC3C4)CC2)cc(-c2ccc(Cl)cc2)n1-c1ccc(Cl)cc1 (mixture of isomers) |  |  | 429 µg/mL | 64 µg/mL | 6.7 | 64 µg/mL | 250 µg/mL |  |  | 
Cc1cc(CN2CCN(C3C4CC5CC(C4)CC3C5)CC2)c(C)n1-c1ccccc1F (configuration not stated) | 3.9 µg/mL (≈ 9.25 µM) | 2.8 | 26 µg/mL (≈ 61.7 µM) | 1 µg/mL (≈ 2.37 µM) | 6.7 | 13 µg/mL (≈ 30.8 µM) | 250 µg/mL (≈ 593 µM) | 1 RFU | 11 µg/mL (≈ 26.1 µM) | 
